Measurements as given in ChEMBL document CHEMBL1649083, “Discovery of novel inhibitors of the NorA multidrug transporter of Staphylococcus aureus” (2011).
Values after ≈ are worked out from the molar mass of the structure shown.

How the values were obtained:
[1] = target: T1, Quinolone resistance protein NorA (Staphylococcus aureus) (UniProt P0A0J7); experiment: Inhibition of NorA in Staphylococcus aureus 1199B assessed as reduction in ethidium bromide efflux at 50 uM by fluorimetry after 5 mins
T1 sequence (whole entry): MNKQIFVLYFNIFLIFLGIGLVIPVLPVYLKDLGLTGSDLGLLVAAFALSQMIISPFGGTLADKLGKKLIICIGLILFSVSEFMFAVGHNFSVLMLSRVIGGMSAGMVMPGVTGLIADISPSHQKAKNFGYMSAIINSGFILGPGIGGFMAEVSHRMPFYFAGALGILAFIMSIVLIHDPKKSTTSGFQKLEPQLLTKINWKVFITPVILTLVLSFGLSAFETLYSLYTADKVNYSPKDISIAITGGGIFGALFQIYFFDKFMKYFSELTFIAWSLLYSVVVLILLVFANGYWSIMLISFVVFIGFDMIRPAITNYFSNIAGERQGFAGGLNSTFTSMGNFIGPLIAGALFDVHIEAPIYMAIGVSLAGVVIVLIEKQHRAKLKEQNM
Summary of the method: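 S. aureus SA-1199B (NorA overexpressing via promoter up-mutation; GrlA A116E), EtBr-loaded cells. EtBr loss measured fluorometrically over a 5 min time course, in duplicate, as mean total efflux. Percent reduction calculated versus efflux without compound. Test compound at 50 μM; increasing concentrations were also run for dose-response profiles.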

[2] = target: T1, Quinolone resistance protein NorA (Staphylococcus aureus); experiment: Inhibition of NorA in Staphylococcus aureus 1199 assessed as reduction in ciprofloxacin MIC by microdilution technique
Summary of the method: (§1)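 Checkerboard combination: fresh scalar dilutions of test compound crossed with ciprofloxacin dilutions. Ciprofloxacin MIC determined by broth microdilution per CLSI guidelines, in duplicate. The result is the fold reduction in ciprofloxacin MIC relative to ciprofloxacin alone, read at the stated test-compound concentration. Reserpine served as reference inhibitor.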

Staphylococcus aureus [3] = experiment: Antibacterial activity against Staphylococcus aureus 1199B by microdilution technique; assay type: functional
Summary of the method: (§2)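 MICs run in duplicate by broth microdilution following CLSI guidelines. Ciprofloxacin MICs were also determined with scalar dilutions of freshly prepared test compound solutions in checkerboard combination format. Strain panel: SA-K1902 (norA-), SA-K2378 (norA++), SA-1199 (norA wild-type), SA-1199B (norA++, GrlA A116E) and ATCC 25923 wild-type control.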

Staphylococcus aureus [4] = experiment: Antibacterial activity against wild type Staphylococcus aureus ATCC 25923 by microdilution technique; assay type: functional
Summary of the method: (§3)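 Intrinsic MIC of each test compound, run alone, by broth microdilution per CLSI guidelines, in duplicate.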

Staphylococcus aureus [5] = experiment: Antibacterial activity against NorA deficient Staphylococcus aureus K1902 by microdilution technique; assay type: functional; summary of the method: as §3
Staphylococcus aureus [6] = experiment: Antibacterial activity against Staphylococcus aureus K2378 overexpressing NorA by microdilution technique; assay type: functional; summary of the method: as §3
Staphylococcus aureus [7] = experiment: Antibacterial activity against Staphylococcus aureus 1199B overexpressing wild type NorA and GrlA A116E mutant by microdilution technique; assay type: functional; summary of the method: as §3
Staphylococcus aureus [8] = experiment: Potentiation of ciprofloxacin MIC against NorA deficient Staphylococcus aureus K1902 by microdilution technique; assay type: functional; summary of the method: as §2
Staphylococcus aureus [9] = experiment: Potentiation of ciprofloxacin MIC against wild type Staphylococcus aureus ATCC 25923 by microdilution technique; assay type: functional; summary of the method: as §2
[10] = target: T1, Quinolone resistance protein NorA (Staphylococcus aureus); experiment: Inhibition of NorA in Staphylococcus aureus K2378 assessed as reduction in ciprofloxacin MIC at 3.13 ug/ml by microdilution technique
Summary of the method: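 CLSI broth microdilution checkerboard combining ciprofloxacin with scalar dilutions of freshly prepared test compound, in duplicate, against S. aureus SA-K2378 (NorA-overexpressing; SA-K1902 norA-negative as paired strain). Value is the ciprofloxacin MIC reduction with test compound present at the stated fixed concentration.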

[11] = target: T1, Quinolone resistance protein NorA (Staphylococcus aureus); experiment: Inhibition of NorA in Staphylococcus aureus 1199B expressing GrlA A116E mutant assessed as reduction in ciprofloxacin MIC at 25 ug/ml by microdilution technique
Summary of the method: (§4)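 Ciprofloxacin MICs were measured in duplicate by broth microdilution following CLSI guidelines, alone and in checkerboard combination with scalar dilutions of freshly prepared test compound. Potentiation was scored as the reduction in ciprofloxacin MIC. Strains: SA-1199B (NorA overexpressed via promoter up-mutation, plus GrlA A116E) and ATCC 25923 (wild-type control).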

[12] = target: T1, Quinolone resistance protein NorA (Staphylococcus aureus); experiment: Inhibition of NorA in Staphylococcus aureus K2378 assessed as reduction in ciprofloxacin MIC at 12.5 ug/ml by microdilution technique; summary of the method: as §1
[13] = target: T1, Quinolone resistance protein NorA (Staphylococcus aureus); experiment: Inhibition of NorA in Staphylococcus aureus 1199B expressing GrlA A116E mutant assessed as reduction in ciprofloxacin MIC at 12.5 ug/ml by microdilution technique; summary of the method: as §1
Staphylococcus aureus [14] = experiment: Antibacterial activity against Staphylococcus aureus 1199 expressing wild type NorA by microdilution technique
[15] = target: T1, Quinolone resistance protein NorA (Staphylococcus aureus); experiment: Inhibition of NorA in Staphylococcus aureus K2378 assessed as reduction in ciprofloxacin MIC at 1.56 ug/ml by microdilution technique; summary of the method: as §1
[16] = target: T1, Quinolone resistance protein NorA (Staphylococcus aureus); experiment: Inhibition of NorA in Staphylococcus aureus 1199B expressing GrlA A116E mutant assessed as reduction in ciprofloxacin MIC at 1.56 ug/ml by microdilution technique; summary of the method: as §1
Staphylococcus aureus [17] = experiment: Potentiation of ciprofloxacin MIC against wild type Staphylococcus aureus ATCC 25923 at 3.13 ug/ml by microdilution technique; assay type: functional; summary of the method: as §4
[18] = target: T1, Quinolone resistance protein NorA (Staphylococcus aureus); experiment: Inhibition of NorA in Staphylococcus aureus 1199 assessed as reduction in ciprofloxacin MIC at 0.78 ug/ml by microdilution technique
Summary of the method: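 Checkerboard combination of ciprofloxacin with freshly prepared test compound in S. aureus SA-1199 (norA wild-type). Ciprofloxacin MIC determined in duplicate by CLSI microdilution in the presence of fixed compound concentrations.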

Row | Structure (SMILES) | inhibition [1] [%] | fold change (FC) [2] | MIC (Staphylococcus aureus [3]) [µM] | MIC (Staphylococcus aureus [4]) [µg/mL] | MIC (Staphylococcus aureus [5]) [µg/mL] | MIC (Staphylococcus aureus [6]) [µg/mL] | MIC (Staphylococcus aureus [7]) [µg/mL] | fold change (FC) (Staphylococcus aureus [8]) | fold change (FC) (Staphylococcus aureus [9]) | fold change (FC) [10] | fold change (FC) [11] | fold change (FC) [12] | fold change (FC) [13] | MIC (Staphylococcus aureus [14]) [µg/mL] | fold change (FC) [15] | fold change (FC) [16] | fold change (FC) (Staphylococcus aureus [17]) | fold change (FC) [18]
1 | OC(CNCc1cccc(OCc2ccccc2)c1)c1ccccc1 (configuration not stated) | 88.4 | 4 |  |  |  |  |  |  |  |  |  |  |  |  |  |  |  | 
2 | C[C@@H](NCc1cccc(OCc2ccccc2)c1)[C@@H](O)c1ccccc1 | 86.6 | 2 | > 288 | 100 (≈ 288 µM) | 100 (≈ 288 µM) | 50 (≈ 144 µM) | > 100 | 2 | 2 | 4 | 16 | 16 | 4 | 100 (≈ 288 µM) |  |  |  | 
3 | Cn1cccc1-c1nc2cc(NC(=O)c3ccccc3)ccc2[nH]1 | 94.3 | 4 |  |  |  |  |  |  |  |  |  |  |  |  |  |  |  | 
4 | CC[C@H]1CCc2nc(SCc3ccc(C(=O)O)cc3)c(C#N)c(C(F)(F)F)c2C1 | 71.7 | 2 | 15 (≈ 6.31 µg/mL) | 6.25 (≈ 14.9 µM) | 6.25 (≈ 14.9 µM) | 6.25 (≈ 14.9 µM) | 6.25 (≈ 14.9 µM) | 2 | 2 |  |  |  |  | 12.5 (≈ 29.7 µM) | 16 | 2 |  | 
5 | CC[C@H](C)N1C(=O)S/C(=C/c2ccc(-c3cc(C(=O)O)ccc3Cl)o2)C1=O | 81 | 2 | 123 (≈ 49.9 µg/mL) | 50 (≈ 123 µM) | 50 (≈ 123 µM) | 50 (≈ 123 µM) | 50 (≈ 123 µM) | 2 | 2 | 32 |  | 32 | 8 | 25 (≈ 61.6 µM) |  |  |  | 
6 | Cc1ccc(S(=O)(=O)Nc2ccc3[nH]c(-c4cccn4C)nc3c2)cc1 | 88.2 |  | > 273 | > 100 | > 100 | > 100 | > 100 |  |  |  |  |  |  | > 100 |  |  | 8 | 8
